Article PMC8975796 (Clinical Pharmacokinetics, 2021)
Where “and” joins values, the source holds several entries; their conditions need not be identical. Equal entries are not always repeated. Where two headings read alike, the source gives them in different places. Marks after values point to notes of the source that are not given here.

Experiments:
[1] = ARIADME phase I pharmacokinetics/bioavailability study; format: in vivo, human; conditions: for Cmax: healthy male subjects; for CL renal: plasma and urine, CLR; for half-life: t½; for AUC(0-inf): AUC0–inf; for AUC(0-t): AUC0–tlast; for tmax: median (range)
Procedure, shortened: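 Six healthy fasted men took one oral 300 mg tablet, then a 100 µg IV 14C-microtracer as a 15-min infusion ending 3 h post-dose. Six others took an oral 14C-dose of 300 mg in aqueous propylene glycol solution (≤ 6.3 MBq). Oral plasma levels were measured by validated HPLC-MS, and IV levels by LC fractionation with accelerator MS. Values are geometric mean (CV%).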

[2] = format: in vivo, human; conditions: for RLIN, linearity factor (ratio of multiple-dose AUC0–12 to single-dose AUC): 600 mg BID with food; for RAAUC, accumulation ratio based on AUC0–12 / RACmax, accumulation ratio based on Cmax: multiple (day 7) vs single (day 1) dosing, 600 mg BID; for trough concentrations reached steady-state levels after: BID treatment 600 mg
Procedure, shortened: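 Fifteen healthy men took 600 mg (two 300 mg tablets) 30 min after starting a standardized meal on day 1, then twice daily on days 4–7. Plasma was sampled to 72 h after the single dose, at trough on days 4–6, and to 12 h on day 7. Samples underwent solid-phase extraction and LC-MS/MS. Accumulation ratios compared multiple- with single-dose AUC0–12 and Cmax. RLIN was multiple-dose AUC0–12 over single-dose AUC0–inf.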

[3] = format: in vivo, human; conditions: for Cmax increase vs healthy subjects / exposure (AUC0–48) increase vs healthy subjects: single 600 mg with food
Procedure, shortened: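 Open-label, parallel-group, multicenter trial in men aged 45–79. Groups were Child–Pugh B cirrhosis, severe renal impairment (eGFR 15–29 mL/min/1.73 m2, MDRD equation), and age- and weight-matched healthy controls. Each took two 300 mg tablets 30 min after starting a standardized breakfast. Plasma was sampled pre-dose to 48 h and assayed by validated LC-MS/MS. Parameters used total and unbound concentrations.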

[4] = tested on: plasma proteins; format: in vitro ADME, human; conditions: ex vivo samples after single oral administration of darolutamide 600 mg
Procedure, shortened: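 Unbound fractions of the parent, both diastereomers and keto metabolite were measured by equilibrium dialysis. Plasma came from healthy male subjects and from non-cancer patients with moderate hepatic or severe renal impairment, after a single oral 600 mg dose taken with food.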

[5] = Solubility in fed vs fasted state simulated intestinal fluid; format: physicochemical; conditions: in vitro data (data on file)
[6] = cited from earlier work
[7] = nonmetastatic CRPC, cited from earlier work
[8] = tested on: plasma proteins; test: In vitro plasma protein binding; format: in vitro ADME; conditions: human plasma (data on file)
[9] = tested on: patients with nonmetastatic castration-resistant prostate cancer (CRPC); conditions: 600 mg BID, cited from earlier work
[10] = Day 1 (single dose) 600 mg oral with food, median (range)
[11] = Day 7 (multiple doses) 600 mg BID oral with food, median (range)
[12] = male, human, plasma, po, 600 mg
[13] = moderate hepatic impairment (Child–Pugh class B)
[14] = 100 µg IV 14C-microtracer, 15-min infusion, geometric mean (CV%)
[15] = male, human, plasma, iv, 100 µg
[16] = male, human, plasma, po, 300 mg, single 300 mg oral 14C-solution, fasted, geometric mean (CV%)
[17] = male, human, plasma, po, 300 mg, single 300 mg oral tablet, fasted, geometric mean (CV%)

## C[C@@H](Cn1ccc(-c2ccc(C#N)c(Cl)c2)n1)NC(=O)c1cc([C@@H](C)O)[nH]n1 [(S,R)-darolutamide]
[1]; after the IV dose
  clearance, (S,R)-darolutamide higher vs (S,S)-darolutamide: 2.9 fold
[2]
  RLIN, linearity factor (ratio of multiple-dose AUC0–12 to single-dose AUC): 0.9
  RAAUC, accumulation ratio based on AUC0–12: 1.2
  RACmax, accumulation ratio based on Cmax: 1.2
[2]; Day 1 (single dose) 600 mg oral with food, geometric mean/geometric CV% (range)
  Terminal t½: 14.5 h
[2]; [10]
  tmax: 3.97 (1.02–6.02) h
[2]; [11]
  tmax: 3.00 (0.967–4.00) h

## C[C@H](O)c1cc(C(=O)N[C@@H](C)Cn2ccc(-c3ccc(C#N)c(Cl)c3)n2)n[nH]1 [(S,S)-darolutamide]
[2]
  RLIN, linearity factor (ratio of multiple-dose AUC0–12 to single-dose AUC): 1.1
  RAAUC, accumulation ratio based on AUC0–12: 2.3
  RACmax, accumulation ratio based on Cmax: 2.0
[2]; [10]
  tmax: 5.98 (2.50–8.00) h
[2]; [11]
  tmax: 3.98 (0.00–6.02) h

## CC(O)c1cc(C(=O)N[C@@H](C)Cn2ccc(-c3ccc(C#N)c(Cl)c3)n2)[nH]n1 (stereo partly shown) [Darolutamide]
[3]; Moderate hepatic impairment, single oral 600 mg with food, median (range)
  tmax: 4.00 (4.00–8.00) h
[3]; Severe renal impairment, single oral 600 mg with food, median (range)
  tmax: 4.00 (3.00–12.0) h
[3]; [12]
  tmax: 4 h
[3]; moderate hepatic impairment
  terminal t½ compared with healthy subjects: did not change
[3]; [13]
  Cmax increase vs healthy subjects: 1.5 fold
  exposure (AUC0–48) increase vs healthy subjects: 1.9 fold
[3]; severe renal impairment
  terminal t½ vs healthy subjects: prolonged
  Cmax increase vs healthy subjects: 1.6 fold
  exposure (AUC0–48) increase vs healthy subjects: 2.5 fold
[4]
  mean free (unbound) fraction in plasma: 7.8%
[5]
  solubility in fed vs fasted state simulated intestinal fluid: improved solubility
[6]
  absolute bioavailability of tablet given with food: 60–75%
[1]; [14]
  AUC0–inf: 13,645 (39.5)^a h⋅pg eq/mL
  Cmax: 4127 (27.4)^a pg eq/mL
[1]; 300 mg oral solution
  fraction absorbed based on amount of total 14C-radioactivity excreted in urine: 127%
  fraction absorbed based on plasma AUC of total 14C-radioactivity: 109%
[1]; male, human, po, 300 mg, single 300 mg oral 14C-solution, fasted, geometric mean (CV%)
  CL renal: 7.73 mL/min
[1]; male, human, po, 300 mg, single 300 mg oral tablet, fasted, geometric mean (CV%)
  CL renal: 6.52 mL/min
[1]; [15]
  Vd: 119 L
  clearance: 116 mL/min
[1]; male, human, plasma, iv, 100 µg, 100 µg IV 14C-microtracer, 15-min infusion, geometric mean (CV%)
  half-life: 11.8 h
[1]; [16]
  AUC(0-inf): 45600 ng·h/mL
  AUC(0-t): 45300 ng·h/mL
  Vd/F: 101 L
  half-life: 10.6 h
[1]; [17]
  AUC(0-inf): 12900 ng·h/mL
  AUC(0-t): 12400 ng·h/mL
  Vd/F: 514 L
  half-life: 15.3 h
[1]; male, human, plasma, po, 300 mg, Cmax, single 300 mg oral 14C-solution, fasted, geometric mean (CV%)
  Cmax: 3820 ng/mL
[1]; male, human, plasma, po, 300 mg, Cmax, single 300 mg oral tablet, fasted, geometric mean (CV%)
  Cmax: 800 ng/mL
[1]; male, human, plasma, po, 300 mg, F (absolute oral bioavailability), single 300 mg oral 14C-solution, fasted, geometric mean (CV%)
  bioavailability: 98.9%
[1]; male, human, plasma, po, 300 mg, F (absolute oral bioavailability), single 300 mg oral tablet, fasted, geometric mean (CV%)
  bioavailability: 29.9%
[1]; male, human, plasma, po, 300 mg, absolute bioavailability, single 300 mg oral solution, fasted
  bioavailability: 98.9%
[1]; male, human, plasma, po, 300 mg, single 300 mg oral 14C-solution, fasted
  tmax: 1.58 h
[1]; male, human, plasma, po, 300 mg, single 300 mg oral tablet, fasted
  tmax: 3.5 h
[1]; single 300 mg oral 14C-solution, fasted, geometric mean (CV%)
  CL/F: 110 (21.3) mL/min
[1]; single 300 mg oral solution, fasted
  absolute bioavailability: ~ 100%
[1]; single 300 mg oral tablet, fasted, geometric mean (CV%)
  CL/F: 388 (36.2) mL/min
[1]; single 300 mg, fasted
  mean AUC0–inf, oral solution higher than tablet formulation: 3.5 fold
  mean Cmax, oral solution higher than tablet formulation: 4.8 fold
[1]; single 300-mg oral tablet, fasted state, IV microtracer as reference
  absolute bioavailability based on AUC0–inf: ~ 30%
[1]; single oral solution dose
  mean whole blood:plasma ratio of total 14C-radioactivity: 0.7
[7]; patients with mild hepatic impairment
  exposure vs patients with normal organ function: not higher
[7]; patients with mild or moderate renal impairment
  exposure vs patients with normal organ function: at most only slightly higher
[8]
  mean free (unbound) fraction: ~ 8% and 8%
[2]
  RLIN, linearity factor (ratio of multiple-dose AUC0–12 to single-dose AUC): 1.1
  trough concentrations reached steady-state levels after: 1 days
  RAAUC, accumulation ratio based on AUC0–12: 2.1
  RACmax, accumulation ratio based on Cmax: 1.9
[2]; [10]
  tmax: 5.97 (2.50–7.95) h
[2]; [11]
  tmax: 3.98 (2.00–5.98) h
[2]; male, human, plasma, oral, 600 mg
  half-life: 13 h
[2]; [12]
  AUC(0-inf): 26200 ng·h/mL
  half-life: 11.6 h
[2]; male, human, plasma, po, 600 mg, median time to peak concentration, oral tablet, single dosing of 600 mg
  tmax: 4 to 6 h
[2]; single oral dose 600 mg with food, healthy male subjects
  mean peak plasma concentration: 1.77 µg/mL
[2]; twice-daily dosing
  time to steady state: approximately 2 days
[9]; 95% confidence interval 0.53–0.88, p = 0.003
  overall survival hazard ratio vs placebo: 0.69
[9]; p < 0.001 vs placebo
  metastasis-free survival: 40.4 months

## CC(=O)c1cc(C(=O)N[C@@H](C)Cn2ccc(-c3ccc(C#N)c(Cl)c3)n2)[nH]n1 [Keto-darolutamide, keto-darolutamide]
[3]; patients with renal or hepatic impairment, increase less pronounced than for darolutamide
  plasma exposure (AUC0–48) vs healthy subjects: increased
[4]
  mean free (unbound) fraction in plasma: 0.12%
[1]; IV microtracer dose
  metabolite:parent total concentration ratio based on AUC0–inf: 1.50
[1]; oral solution dose
  metabolite:parent total concentration ratio based on AUC0–inf: 2.06
[1]; oral tablet dose
  metabolite:parent total concentration ratio based on AUC0–inf: 1.67 and 1.7
[8]
  mean free (unbound) fraction: 0.2% and < 1%
[2]
  RLIN, linearity factor (ratio of multiple-dose AUC0–12 to single-dose AUC): 1.2
  trough concentrations reached steady-state levels after: 1 days
  RAAUC, accumulation ratio based on AUC0–12: 2.2
  RACmax, accumulation ratio based on Cmax: 2.0
[2]; [10]
  tmax: 4.00 (2.50–6.02) h
[2]; [11]
  tmax: 3.00 (1.48–5.97) h
[2]; after single and multiple dosing of darolutamide
  plasma exposure of keto-darolutamide vs darolutamide: approximately twofold higher
